The record followed here is ChEMBL document CHEMBL1122413, “Chloralanyl and propargylglycyl dipeptides. Suicide substrate containing antibacterials” (1983).

The subject of one assay is Klebsiella aerogenes. As to the kind of experiment: Minimum inhibitory concentration against Enterobacter aerogenes. Format: functional. Summed up: (§1)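 Agar dilution on defined peptide susceptibility medium with peptide in serial twofold dilutions. Strains subcultured on blood or chocolate agar. Inoculum from overnight culture in liquid peptide medium, diluted to approx 1×10^7 cfu/mL, applied by Steers replicator. Plates incubated overnight at 37 °C. MIC taken as lowest concentration permitting fewer than ten colonies at 16–18 h.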

For the next assay, the system named is Pseudomonas aeruginosa. As to the kind of experiment: Minimum inhibitory concentration against Pseudomonas aeruginosa. Format: functional. The method, boiled down:
as §1

The subject of the next assay is Serratia marcescens. Description: Minimum inhibitory concentration against Serratia marcescens. Format: functional. Summed up: as §1
Another assay deals with Shigella flexneri. As to the kind of experiment: Minimum inhibitory concentration against Shigella flexneri. Type of assay: functional. Summed up:
as §1

In another assay the test system is Haemophilus influenzae. Description: Minimum inhibitory concentration against Hemophilus influenzae. Type of assay: functional. Summed up:
(§2)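 Agar dilution on defined peptide susceptibility medium with hemin (25 μg/mL), NAD (25 μg/mL) and Isovitalex (1%) added, peptide in serial twofold dilutions. Colonies from overnight chocolate or blood agar resuspended in liquid peptide medium to 10⁸ cfu/mL, applied by Steers replicator. Incubation overnight at 37 °C under 7% CO₂. MIC: lowest concentration giving fewer than ten colonies at 16–18 h.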

A further assay concerns Streptococcus pyogenes. As to the kind of experiment: Minimum inhibitory concentration against Streptococcus pyogenes. Format: functional. The method, boiled down: as §2
The subject of the next assay is Enterobacter cloacae. As to the kind of experiment: Minimum inhibitory concentration against Enterobacter cloacae. Type of assay: functional. Summed up:
as §1

In a further assay the test system is Staphylococcus aureus. Description: Minimum inhibitory concentration against Staphylococcus aureus. Format: functional. Summed up: as §1
For a further assay, the system named is Proteus mirabilis. Description: Minimum inhibitory concentration against Proteus mirabilis. Type of assay: functional. The method, boiled down: as §1
Another assay deals with Klebsiella pneumoniae. Description: Minimum inhibitory concentration against Klebsiella pneumoniae. Type of assay: functional. Summed up: as §1
The test system of another assay is Enterococcus faecalis. As to the kind of experiment: Minimum inhibitory concentration against Streptococcus faecalis. Type of assay: functional. Summed up:
as §1

For the next assay, the system named is Salmonella typhimurium. Description: Minimum inhibitory concentration against Salmonella Typhimurium. To be noted: Salmonella enterica. Format: functional, Salmonella enterica subsp. enterica serovar Typhimurium. The method, boiled down:
as §1

The subject of a further assay is Escherichia coli. Description: Minimum inhibitory concentration against Escherichia coli. Type of assay: functional. Summed up: as §1
The subject of assay [1] is Staphylococcus epidermidis. As to the kind of experiment: Minimum inhibitory concentration against Staphylococcus epidermidis. Type of assay: functional. The method, boiled down: as §1
The next assay concerns Streptococcus agalactiae. Description: Minimum inhibitory concentration against Streptococcus agalactiae. Type of assay: functional. The method, boiled down: as §2
The subject of the next assay is Morganella morganii. As to the kind of experiment: Minimum inhibitory concentration against Morganella morganii. Format: functional. The method, boiled down: as §1

Converted amounts (≈) assume the structure as drawn.

Consider `C#CC[C@H](NC(=O)[C@@H](N)CCl)C(=O)O.O=C(O)C(F)(F)F`, for which the MIC was 25 mg/L in the assay on Klebsiella aerogenes; greater than 100 mg/L with Pseudomonas aeruginosa; greater than 100 mg/L with Serratia marcescens; 3.12 mg/L against Shigella flexneri; 1.56 mg/L against Haemophilus influenzae; 25 mg/L in the assay on Streptococcus pyogenes. Moreover, the MIC is 25 mg/L against Enterobacter cloacae; 0.1 mg/L in the assay on Staphylococcus aureus; greater than 100 mg/L against Proteus mirabilis; greater than 100 mg/L in the assay with Klebsiella pneumoniae; 3.12 mg/L against Enterococcus faecalis; greater than 100 mg/L in the assay with Salmonella typhimurium. Further, the MIC with Escherichia coli is 3.12 mg/L; in assay [1], 0.05 mg/L; with Streptococcus agalactiae it was 0.39 mg/L; against Morganella morganii, greater than 100 mg/L.
As to `CCC[C@H](N)C(=O)N[C@@H](CCl)C(=O)O.O=C(O)C(F)(F)F`, the MIC was greater than 100 mg/L in the assay on Klebsiella aerogenes; greater than 100 mg/L against Pseudomonas aeruginosa; greater than 100 mg/L in the assay on Serratia marcescens; greater than 100 mg/L with Shigella flexneri; 0.78 mg/L in the assay with Haemophilus influenzae; greater than 100 mg/L with Streptococcus pyogenes. In addition, the MIC against Enterobacter cloacae was 6.25 mg/L; with Staphylococcus aureus, 0.025 mg/L; with Proteus mirabilis, 12.5 mg/L; with Klebsiella pneumoniae it was greater than 100 mg/L; in the assay on Enterococcus faecalis, 0.39 mg/L; against Salmonella typhimurium it was greater than 100 mg/L. Besides, the MIC against Escherichia coli was 1.56 mg/L; in [1] it was 0.025 mg/L; in the assay on Streptococcus agalactiae, 0.2 mg/L; with Morganella morganii, 50 mg/L.
Take `C#CCC(NC(=O)[C@H](C)N)C(=O)O.O=C(O)C(F)(F)F` (some centres undefined): the MIC in the assay with Klebsiella aerogenes, in the assay with Pseudomonas aeruginosa, in the assay with Serratia marcescens, in the assay with Shigella flexneri, in the assay with Haemophilus influenzae and in the assay with Streptococcus pyogenes was greater than 100 mg/L in each case. Further, the MIC with Enterobacter cloacae, against Staphylococcus aureus, against Proteus mirabilis, against Klebsiella pneumoniae, in the assay with Enterococcus faecalis and in the assay on Salmonella typhimurium was greater than 100 mg/L each time. Further, the MIC against Escherichia coli is greater than 100 mg/L; in assay [1], 3.12 mg/L; against Streptococcus agalactiae it was 50 mg/L; with Morganella morganii, greater than 100 mg/L.
On to `C#CCC(NC(=O)[C@H](N)CCl)C(=O)O.O=C(O)C(F)(F)F` (some centres undefined), for which the MIC against Klebsiella aerogenes, against Pseudomonas aeruginosa, in the assay with Serratia marcescens, in the assay on Shigella flexneri, with Haemophilus influenzae and against Streptococcus pyogenes was greater than 100 mg/L throughout. Moreover, the MIC against Enterobacter cloacae, in the assay on Staphylococcus aureus, against Proteus mirabilis, against Klebsiella pneumoniae, against Enterococcus faecalis and with Salmonella typhimurium was greater than 100 mg/L throughout. Also, the MIC (in the assay with Escherichia coli; in assay [1]; with Streptococcus agalactiae; against Morganella morganii) was greater than 100 mg/L throughout.
Turning to `C#CC[C@H](N)C(=O)N[C@@H](C)C(=O)O.O=C(O)C(F)(F)F`, the MIC against Klebsiella aerogenes, against Pseudomonas aeruginosa, in the assay on Serratia marcescens, in the assay on Shigella flexneri, against Haemophilus influenzae and in the assay on Streptococcus pyogenes was greater than 100 mg/L in each case. The MIC in the assay on Enterobacter cloacae, against Staphylococcus aureus, against Proteus mirabilis, with Klebsiella pneumoniae, in the assay on Enterococcus faecalis and in the assay with Salmonella typhimurium was greater than 100 mg/L in each case. Also, the MIC in the assay on Escherichia coli is greater than 100 mg/L; in [1], 1.56 mg/L; in the assay with Streptococcus agalactiae, greater than 100 mg/L; against Morganella morganii it was greater than 100 mg/L.
On to `C#CCC(N)C(=O)N[C@@H](C)C(=O)O.O=C(O)C(F)(F)F` (some centres undefined), for which the MIC in the assay with Klebsiella aerogenes, against Pseudomonas aeruginosa, with Serratia marcescens, in the assay with Shigella flexneri, in the assay with Haemophilus influenzae and against Streptococcus pyogenes was greater than 100 mg/L each time. Further, the MIC was greater than 100 mg/L against Enterobacter cloacae; 50 mg/L against Staphylococcus aureus; greater than 100 mg/L in the assay on Proteus mirabilis; greater than 100 mg/L with Klebsiella pneumoniae; greater than 100 mg/L against Enterococcus faecalis; greater than 100 mg/L against Salmonella typhimurium. In addition, the MIC with Escherichia coli was greater than 100 mg/L; in assay [1], 3.12 mg/L; in the assay with Streptococcus agalactiae it was greater than 100 mg/L; against Morganella morganii, greater than 100 mg/L.
As to `C[C@H](N)C(=O)N[C@H](CCl)C(=O)O.O=C(O)C(F)(F)F`, the MIC against Klebsiella aerogenes, against Pseudomonas aeruginosa, with Serratia marcescens, against Shigella flexneri, against Haemophilus influenzae and in the assay on Streptococcus pyogenes was greater than 100 mg/L each time. For the same compound, the MIC with Enterobacter cloacae, in the assay on Staphylococcus aureus, with Proteus mirabilis, against Klebsiella pneumoniae, against Enterococcus faecalis and with Salmonella typhimurium was greater than 100 mg/L in each case. Also, the MIC (against Escherichia coli; in assay [1]; with Streptococcus agalactiae; in the assay with Morganella morganii) was greater than 100 mg/L in each case.
In the case of `N[C@@H](CCl)C(=O)N[C@@H](CCl)C(=O)O.O=C(O)C(F)(F)F`, the MIC is 25 mg/L against Klebsiella aerogenes; greater than 100 mg/L with Pseudomonas aeruginosa; greater than 100 mg/L in the assay on Serratia marcescens; 12.5 mg/L in the assay on Shigella flexneri; 1.56 mg/L against Haemophilus influenzae; 1.56 mg/L in the assay on Streptococcus pyogenes. For the same compound, the MIC was 12.5 mg/L in the assay with Enterobacter cloacae; 0.05 mg/L against Staphylococcus aureus; 50 mg/L in the assay with Proteus mirabilis; greater than 100 mg/L with Klebsiella pneumoniae; 3.12 mg/L with Enterococcus faecalis; greater than 100 mg/L in the assay with Salmonella typhimurium. Also, the MIC against Escherichia coli turned out to be 1.56 mg/L; in [1], 0.05 mg/L; in the assay with Streptococcus agalactiae, 0.39 mg/L; in the assay with Morganella morganii, 50 mg/L.
As for `C[C@@H](N)C(=O)N[C@H](CCl)C(=O)O.O=C(O)C(F)(F)F`, the MIC in the assay with Klebsiella aerogenes, with Pseudomonas aeruginosa, with Serratia marcescens, in the assay on Shigella flexneri, in the assay on Haemophilus influenzae and against Streptococcus pyogenes was greater than 100 mg/L each time. In addition, the MIC in the assay with Enterobacter cloacae, against Staphylococcus aureus, in the assay on Proteus mirabilis, against Klebsiella pneumoniae, against Enterococcus faecalis and against Salmonella typhimurium was greater than 100 mg/L each time. The MIC (against Escherichia coli; in [1]; with Streptococcus agalactiae; against Morganella morganii) was greater than 100 mg/L in each case.
As to `C[C@@H](N)C(=O)N[C@H](C)C(=O)O.O=C(O)C(F)(F)F`, the MIC against Klebsiella aerogenes, with Pseudomonas aeruginosa, in the assay on Serratia marcescens, with Shigella flexneri, with Haemophilus influenzae and with Streptococcus pyogenes was greater than 100 mg/L throughout. For the same compound, the MIC against Enterobacter cloacae, in the assay with Staphylococcus aureus, against Proteus mirabilis, against Klebsiella pneumoniae, against Enterococcus faecalis and against Salmonella typhimurium was greater than 100 mg/L each time. For the same compound, the MIC (against Escherichia coli; in assay [1]; against Streptococcus agalactiae; in the assay on Morganella morganii) was greater than 100 mg/L throughout.
As to `C#CC[C@@H](NC(=O)[C@H](N)CCl)C(=O)O.O=C(O)C(F)(F)F`, the MIC in the assay on Klebsiella aerogenes, in the assay with Pseudomonas aeruginosa, against Serratia marcescens, with Shigella flexneri, against Haemophilus influenzae and with Streptococcus pyogenes was greater than 100 mg/L each time. The MIC against Enterobacter cloacae, against Staphylococcus aureus, against Proteus mirabilis, in the assay with Klebsiella pneumoniae, in the assay on Enterococcus faecalis and against Salmonella typhimurium was greater than 100 mg/L in each case. Besides, the MIC (with Escherichia coli; in [1]; in the assay with Streptococcus agalactiae; against Morganella morganii) was greater than 100 mg/L throughout.
Consider `C#CC[C@H](N)C(=O)O`, for which the MIC against Klebsiella aerogenes, against Pseudomonas aeruginosa, against Serratia marcescens, against Shigella flexneri, with Haemophilus influenzae and against Streptococcus pyogenes was greater than 100 mg/L throughout. In addition, the MIC against Enterobacter cloacae, in the assay with Staphylococcus aureus, in the assay with Proteus mirabilis, against Klebsiella pneumoniae, against Enterococcus faecalis and against Salmonella typhimurium was greater than 100 mg/L in each case. The MIC (against Escherichia coli; in assay [1]; against Streptococcus agalactiae; against Morganella morganii) was greater than 100 mg/L throughout.
Take `C#CC[C@@H](N)C(=O)O`: the MIC with Klebsiella aerogenes, against Pseudomonas aeruginosa, against Serratia marcescens, with Shigella flexneri, against Haemophilus influenzae and in the assay with Streptococcus pyogenes was greater than 100 mg/L each time. Further, the MIC is greater than 100 mg/L in the assay with Enterobacter cloacae; 50 mg/L (≈ 442 µM) in the assay with Staphylococcus aureus; greater than 100 mg/L in the assay on Proteus mirabilis; greater than 100 mg/L in the assay with Klebsiella pneumoniae; greater than 100 mg/L against Enterococcus faecalis; greater than 100 mg/L against Salmonella typhimurium. Moreover, the MIC (against Escherichia coli; in assay [1]; in the assay with Streptococcus agalactiae; with Morganella morganii) was greater than 100 mg/L each time.
Regarding `CSCC[C@H](N)C(=O)N[C@@H](CCl)C(=O)O.O=C(O)C(F)(F)F`, the MIC with Klebsiella aerogenes is 6.25 mg/L; against Pseudomonas aeruginosa it was greater than 100 mg/L; with Serratia marcescens, 50 mg/L; against Shigella flexneri it was greater than 100 mg/L; in the assay on Haemophilus influenzae it was 0.78 mg/L; against Streptococcus pyogenes, greater than 100 mg/L. Besides, the MIC in the assay with Enterobacter cloacae was 6.25 mg/L; with Staphylococcus aureus it was 0.025 mg/L; against Proteus mirabilis it was 100 mg/L; against Klebsiella pneumoniae, greater than 100 mg/L; in the assay with Enterococcus faecalis, 0.39 mg/L; in the assay on Salmonella typhimurium, greater than 100 mg/L. In addition, the MIC in the assay on Escherichia coli was 1.56 mg/L; in assay [1] it was 0.025 mg/L; with Streptococcus agalactiae it was 0.2 mg/L; against Morganella morganii, 50 mg/L.
